Published values pooled from the literature.
Values after ≈ are worked out from the molar mass of the structure shown.

CC[C@@]1(O)C(=O)OCc2c1cc1n(c2=O)Cc2cc3ccccc3nc2-1 — IC50 (HepG2; cell growth or viability; MTT; 48 h): 10.1 µM
Cc1cc(C(=O)O)ccc1-c1c2ccc(=O)cc-2oc2cc(OCc3ccc([N+](=O)[O-])o3)ccc12 — MIC90 (Mycobacterium tuberculosis; microbial growth; 7 days): 240 µM (≈ 113 µg/mL)
NNC(=O)c1ccncc1 — MIC (Mycobacterium tuberculosis; microbial growth; ATCC25177 H37RA; 14 days): 8 µg/mL
CCOC(=O)C1=C(C)NC(=NN)NC1c1ccc(F)cc1 (stereo not shown) — MIC (Mycobacterium tuberculosis; microbial growth; resazurin; H37RV): 85.5 µM
Cn1c([N+](=O)[O-])cnc1COc1ccc2nc3ccc(=O)cc-3oc2c1 — MIC90 (Mycobacterium tuberculosis; microbial growth; 7 days): > 256 µM
COc1cccc(/C=N/N2C(=O)c3ccccc3NC2c2cccc(OC)c2O)c1O (stereo not shown) — MIC (Mycobacterium tuberculosis; microbial growth; ATCC25177 H37RA; 14 days): > 128 µg/mL
CCOC(=O)C1=C(C)NC(=O)NC1c1cn(-c2ccccc2)nc1-c1ccccc1 (stereo not shown) — MIC (Mycobacterium tuberculosis; microbial growth; resazurin; H37RV): 62.1 µM
Cc1sc2c(c1C)C(c1ccc(Cl)cc1)=N[C@@H](CC(=O)OC(C)(C)C)c1nnc(C)n1-2 — IC50 (Ramos; cell growth or viability; ATP luminescence; 72 h): 0.545 µM
COc1c(N2CC3CCCN(C(=O)OC(C)(C)C)C3C2)c(F)cc2c(=O)c(C(=O)OCc3cnc([N+](=O)[O-])s3)cn(C3CC3)c12 (stereo not shown) — MIC (Mycobacterium tuberculosis; microbial growth; H37RV): > 8 µM
N.N.[Cl][Pt][Cl] — IC50 (A-431; cell growth or viability; MTT; 72 h): 2.1 µM
Cn1c(COc2ccc3nc4ccc(=O)cc-4oc3c2)cnc1[N+](=O)[O-] — MIC90 (Mycobacterium tuberculosis; microbial growth; 7 days): > 256 µM
CCOC(=O)C1=C(C)N(C(C)=O)C(=O)NC1c1cn(-c2ccccc2)nc1-c1ccccc1 (stereo not shown) — MIC (Mycobacterium tuberculosis; microbial growth; resazurin; H37RV): 56.2 µM
C1N2CN3CN1CP(C2)C3.Cc1cc(C)n(C(C(=O)OC(C)C)n2nc(C)cc2C)n1.F[P-](F)(F)(F)(F)F.[Cu+] — IC50 (A-431; cell growth or viability; MTT; 72 h): 11.3 µM
